Two molecules from ChEMBL document CHEMBL1151863, “Discovery of thioether-bridged cyclic pentapeptides binding to Grb2-SH2 domain with high affinity” (Bioorg Med Chem Lett, 2009) can be followed below.

Numbered stars: 1 amine (or outer) side, 2 acyl side, 3 side chain; on linkers, the order of the positions; unused ones are H or OH. Bridge positions count the residues as written; N and C are the ends. Square brackets hold non-standard residues; d marks the D form. Peptide text beside a SMILES is read from it. pY = N[C@@H](Cc1ccc(OP(=O)(O)O)cc1)C(=O)O; X1 = O=C(C1(N[*:1])CCCNC1)[*:2]

The target in the experiment is Growth factor receptor-bound protein 2 (Homo sapiens, UniProt P62993). Description: Binding affinity to GST-tagged recombinant Grb2 SH2 domain by Biacore assay. An outline of the steps: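 Surface plasmon resonance (Biacore) binding to the Grb2-SH2 domain, reported as Kd. Values are means of two experiments, with standard deviation given.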
Chain of Growth factor receptor-bound protein 2 (P62993 whole entry, the tested form may be a part): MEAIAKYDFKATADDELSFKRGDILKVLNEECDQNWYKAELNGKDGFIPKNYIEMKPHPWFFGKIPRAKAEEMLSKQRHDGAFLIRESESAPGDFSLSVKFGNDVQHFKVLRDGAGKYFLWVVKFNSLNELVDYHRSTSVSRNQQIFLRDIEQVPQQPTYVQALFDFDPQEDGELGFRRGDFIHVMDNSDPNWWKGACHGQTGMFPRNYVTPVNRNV
For orientation: SPR reads the build-up and loss of mass on a sensor chip optically.

`NC(=O)C[C@H]1NC(=O)C2(CCCCC2)NC(=O)[C@@H](Cc2ccc(OP(=O)(O)O)cc2)NC(=O)C[S@@+]([O-])C[C@H](C(N)=O)NC(=O)[C@@H](Cc2ccc3ccccc3c2)NC1=O` (single isomer, unassigned): the dissociation constant Kd – broadly, a measure of binding affinity in units of concentration – was 4800 nM. In the case of `CC(C)[C@@H]1NC(=O)[C@H](CC(N)=O)NC(=O)C2(CCCNC2)NC(=O)[C@H](Cc2ccc(OP(=O)(O)O)cc2)NC(=O)CSC[C@@H](C(N)=O)NC1=O` (some centres not stated) ({CH2CO}-[pY][X1]NVC-NH2; thioether N-5), the dissociation constant (Kd) was 359 nM.
